# Screens (PubChem BioAssay)
# The list is not random: actives were taken first. Their share in the collection is about 2.2%.
# Granule exo inh: lytic granule exocytosis inhibition. inhibition, % at 10 µM. TALL-104 LAMP-1 surface exposure, flow cytometry; cells stimulated with thapsigargin and PMA. 360,000 tested, 0.66% active;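 active = inhibition above about 55%, limit read from the data; inconclusive = no clear call, values can overlap the other calls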
# Myeloid diff 2: promotes myeloid progenitor differentiation. ER-HoxA9 myeloid progenitors, lysozyme-GFP differentiation, flow cytometry. 360,000 tested, 1% active. calls only at 10 µM;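 active = normalized GFP-positive differentiation at or above the plate's own cutoff, the solvent-only control mean plus 3 SD; inconclusive = no clear call, values can overlap the other calls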;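 also: cells exposed to compound for four days before flow analysis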
# CSN deneddyl inh: blocks human CSN-mediated cullin deneddylation | Purified CSN, SCF-Nedd8-OG deneddylation, fluorescence polarization | inhibition, % at 12.5 µM | 360,000 tested, 0.38% active;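 active = pattern-corrected inhibition above about 35%, with an unprinted fluorescence ratio check between 0.5 and 1.5, limit read from the data, passing the limit was not always enough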;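 also: 0% = enzyme with substrate and 100% = substrate without enzyme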
# Target sequence (Q92905 whole entry, looked up, one chain of several): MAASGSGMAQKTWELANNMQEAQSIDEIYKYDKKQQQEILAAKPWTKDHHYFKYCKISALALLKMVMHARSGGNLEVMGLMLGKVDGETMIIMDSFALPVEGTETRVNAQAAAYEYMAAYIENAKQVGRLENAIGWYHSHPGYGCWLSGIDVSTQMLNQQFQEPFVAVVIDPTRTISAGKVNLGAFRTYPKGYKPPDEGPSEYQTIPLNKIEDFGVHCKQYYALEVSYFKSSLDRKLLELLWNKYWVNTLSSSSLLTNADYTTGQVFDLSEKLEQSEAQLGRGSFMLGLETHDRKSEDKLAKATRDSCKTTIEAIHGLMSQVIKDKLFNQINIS
#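 Assay system: HEK293T-derived human Csn5 enzyme; quantity: 0.24 nM enzyme; medium: Tris/NaCl/DTT buffer, pH 7.5; also added: substrate SCFSkp2-Nedd8OG, 10 nM; doses: 12.5 µM compound; schedule: 90 min reaction at room temperature; signal: FP; read-out: % inhibition of substrate cleavage by Csn5; benchmarks: substrate-only high control, full reaction low control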
# HNF4A DNA FP: change in binding of human HNF4 alpha to DNA | 360,000 tested, 0.3% active | HNF4a-FITC DNA binding, fluorescence polarization, 1 h | activity change, % at 10 µM; in the data active = activity change above about 30%, passing the limit was not always enough
# An asterisk follows results filed as active; i = inactive; ? = inconclusive; . = not tested or not shown; + = active, no number; ! = repeats disagree.
SMILES,Granule exo inh,Myeloid diff 2,CSN deneddyl inh,HNF4A DNA FP
Brc1cccc(-c2nc3c4ccccc4ccn3c2Cc2ccccc2)c1,-2,i,-4,-3
CC(C)(C)c1ccc(OC(=O)N2CCOCC2)cc1,?,+,-4,-1
CCOC(=O)C1(C)CCN1C(=O)c1ccc(OC)c(C(F)(F)F)c1 (centres undefined),5,i,2,0
CCCc1nnc(NC(=O)CCC(=O)N2CCN(Cc3ccc(Cl)cc3)CC2)s1,1,i,-1,3
Cc1cc(C)nc(N(C#N)Cc2ccc(Cl)cc2)n1,-1,i,-13,1
COc1cccc2c1-c1c(O)cccc1C2=O,11,i,2,-2
c1cc2c3c(cccc3c1)NC1(CCCC1)N2,1,i,-1,0
CSC[C@H](NC(=O)COc1cc2c(c3oc(=O)c(C)c(C)c13)CCC(C)(C)O2)C(=O)O,-6,i,-5,1
Cc1cc(N2CCN(C)CC2)nc2ccc(NC(=S)NCCCN3CCc4ccccc4C3)cc12,59*,i,1,0
CCOC(=O)C1=C(N)n2c(s/c(=C\c3cccnc3)c2=O)=C(C(=O)OC)C1c1cccnc1 (centres undefined),-1,i,67*,0
CCN(CC)c1nc(N)c2c(N)n(-c3ccccc3C)c(=S)c(C#N)c2c1C#N,-1,+,24,7
CCn1cc([N+](=O)[O-])c(C(=O)N2CCN(C(=O)c3ccco3)CC2)n1,-6,i,-12,1
CCOC(=O)c1cn(-c2ccc([N+](=O)[O-])cc2)c2cc(Cl)c([N+](=O)[O-])cc2c1=O,3,+,2,-2
O=C(Nc1ccc(C(O)(C(F)(F)F)C(F)(F)F)cc1)c1ccc(Cl)c([N+](=O)[O-])c1,64*,i,-16,-1
CC(=O)NC1CC2CCCC(C1)N2C(=O)Nc1ccc(Cl)c(C(F)(F)F)c1 (centres undefined),-10,i,4,30*
O=C(CSc1nnc2ccc(-c3ccc(F)cc3)nn12)N1CCOCC1,-4,i,-4,-1
O=C(/C=C/c1ccc2ccccc2n1)c1cc(Br)ccc1O,6,+,17,29
COc1ccccc1CCC(=O)OCC(=O)Nc1ccc(C(N)=O)cc1,10,i,5,2
CCOc1cc(/C=C2/C(=O)ON=C2C)ccc1OCc1ccc(F)cc1,6,i,4,1
CCCCNC(=O)CCCn1c(=O)[nH]c2ccc(Br)cc2c1=O,0,+,-5,-3
Cc1cc(SCC(=O)N/N=C/c2ccc(O)c(O)c2O)c(C)cc1Br,8,+,-7,-2
O=C(CC[C@H]1O[C@@H](n2ccc(=O)[nH]c2=O)[C@H](O)[C@@H]1O)N[C@H](Cc1ccccc1)C(=O)NCc1ccccc1,-3,i,4,0
O=C(Nc1ccc(Cl)c(-c2nc3ccccc3[nH]2)c1)c1ccc2c(c1)OCO2,-6,+,3,1
COc1cccc2cc(-c3nc4ccccc4o3)c(=O)oc12,-3,+,-13,0
C#CCNC(=O)C[C@@H]1C[C@@]2(C(=O)OCC)CCCC=C2N(Cc2ccc(Cl)cc2Cl)C1=O,-3,i,-4,1
SMILES,Granule exo inh,Myeloid diff 2,CSN deneddyl inh,HNF4A DNA FP
CN1CCN(CC(=O)N2CCn3c4c(c5cc(C6CCCCC6)ccc53)CCCC42)CC1 (centres undefined),77*,.,-2,8
CCOC(=O)c1oc2ccc(S(=O)(=O)n3nc(-c4ccc(OC)cc4)cc3N)cc2c1C,7,?,3,-2
OCC(O)CN1CCN(c2ccccc2)CC1 (centres undefined),-1,+,2,2
Cc1c(C(=O)NCc2ccc(F)cc2)sc(=O)n1Cc1ccc(Cl)c(Cl)c1,-6,i,-3,-3
Nc1ncnc2c1ncn2C1C=C(CO)C(O)C1O (centres undefined),0,?,-5,-1
COc1ccc2oc(=Nc3cc(F)ccc3F)c(C(N)=O)cc2c1,0,+,12,-1
Cc1nc(Nc2cccc(F)c2)c2oc3ccccc3c2n1,?,+,0,-1
CS(=O)(=O)c1ccc(S(=O)CC(=O)OCc2ccccc2)c([N+](=O)[O-])c1 (centres undefined),97*,?,2,-1
Cc1ccccc1CSCC1Nc2ccc(C(=O)NCCc3ccccc3)cc2NC1=O (centres undefined),-2,+,24,91
Cn1c(N)c(S(=O)(=O)N2CCCC2)c(=O)n(C)c1=O,10,i,1,0
COCc1ccc(C(=O)Nc2cccc(S(=O)(=O)N(C)c3ccccc3)c2)cc1,-8,i,-1,-1
